Assay outcomes: PubChem, several laboratories
A selection: hits, their analogues and other compounds. The true share with any hit is near 3.9%.
STAT1 inh = inhibitors of IFN-gamma induced STAT1 signaling. inhibition, % at 5.5 µM. NIH 3T3 STAT1-luciferase reporter, luminescence. hit rate 0.35% among 200,000;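 active = inhibition above a set limit, the mean inhibition across all tested compounds plus 3 SD, cut at about 34% in these data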;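 also: 0% = IFN-gamma with DMSO and 100% = IFN-gamma with 300 µM nifuroxazide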
STAT3 act = increases IL-6 driven STAT3 reporter signal. U3A cells, IL-6 STAT3-luciferase reporter, luminescence; 100% = signal with IL-6 EC80 alone. activation (% of control), % at 5.6 µM. hit rate 0.91% among 190,000;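 active = activation above the screen-wide mean of compound activation plus 3 SD, cut at about 130% in these data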;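 also: 0% = background luminescence of wells with medium and substrate only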
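System – human U3A cells carrying STAT3-luciferase construct · Probe or stimulus – Interleukin-6, 33 ng/mL · Schedule – compound 1 h, then IL-6 6 h at 37 °C · Signal – luminescence from STAT3-driven luciferase reporter · Evaluation – percent of IL-6-only median luminescence · Benchmarks – IL-6-only high control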
APP 5'UTR act = activates APP 5'UTR luciferase reporter | SH-SY5Y APP 5'UTR luciferase reporter, luminescence; zero percent = DMSO vehicle wells | activation, % at 2 µM | AID 1276 | hit rate 1% among 190,000;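 active = activation above a set limit, based on mean plus 3 SD of controls, cut at about 140% in these data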
NF-kB neuron act = raises NF-kB expression in human neuronal cells; fold change at 12.5 µM; hit rate 1.6% among 190,000; NF-kB reporter expression; active compounds read high; AID 1239; in the data active = fold change above about 3.3
Pf gamet viab = kills late stage P. falciparum gametocytes. P. falciparum stage V gametocytes, ATP luminescence, 24 h. inhibition, % at 10.9 µM. hit rate 0.065% among 150,000;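 active = inhibition above the mean plus 3 SD of compounds within the control limits, set per campaign, cut at about 38% in these data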;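 also: 0% = DMSO wells and 100% = medium only without gametocytes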
STAT1 act = STAT1 signaling activation | hit rate 2.6% among 200,000 | activation (% of control), % at 5.5 µM | AID 932 | NIH 3T3 STAT1-luciferase reporter, IFN-gamma, luminescence; 100% = IFN-gamma alone, no compound;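 active = activation above the screen-wide mean activation plus 3 SD, cut at about 130% in these data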;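 also: raw ratio to IFN-gamma control signal so 100% means no change and 0% no light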
The depositor's hits bear a star.

Results for O=C1CCC/C1=C/Nc1ccc2c(c1)OCO2 ?
STAT1 inh: -21; STAT3 act: 108; APP 5'UTR act: 13; NF-kB neuron act: 0.9; Pf gamet viab: 8; STAT1 act: 118

What do the screens show for `CCCCN1C(=O)/C(=C2/Sc3ccccc3N2C)S/C1=N\c1ncn[nH]1`?
STAT1 inh: 2; STAT3 act: 92; APP 5'UTR act: -5; NF-kB neuron act: 0.85; Pf gamet viab: 9; STAT1 act: 97

What do the screens show for `CCOC(=O)Cc1c(C)nc(SC)[nH]c1=O`?
STAT1 inh: -5; STAT3 act: 100; APP 5'UTR act: 3; STAT1 act: 105

What do the screens show for `N#CCC(=O)Nc1ccc(C(=O)OCC(=O)c2ccc3c(c2)OCCO3)cc1`?
STAT1 inh: -17; STAT3 act: 84; APP 5'UTR act: 112; NF-kB neuron act: 4.6*; Pf gamet viab: 17; STAT1 act: 116

What do the screens show for `Brc1ccc(-c2ccc(/C=N/Nc3nncc(-c4ccccc4)n3)o2)cc1`?
STAT1 inh: 6; STAT3 act: 99; APP 5'UTR act: 18; NF-kB neuron act: 1.1; STAT1 act: 94

How did CCc1cnccc1CCC(=O)Nc1ccccc1C do in these assays?
Pf gamet viab: 11

How did CN(C(=O)c1ccc2c(c1)CCN2S(C)(=O)=O)c1ccccc1 do in these assays?
STAT1 inh: 1; STAT3 act: 98; APP 5'UTR act: -7; NF-kB neuron act: 1.1; STAT1 act: 98

How did CS/C(=N\S(=O)(=O)c1cccs1)Nc1ccc(F)c(Cl)c1 do in these assays?
STAT1 inh: 8; STAT3 act: 105; APP 5'UTR act: -4; NF-kB neuron act: 0.92; Pf gamet viab: 59*; STAT1 act: 93

How did COc1ccccc1N1CCN(c2ccc(-c3ccccc3)nn2)CC1 do in these assays?
STAT1 inh: -15; STAT3 act: 47; APP 5'UTR act: -90; NF-kB neuron act: 6.6*; STAT1 act: 112

What do the screens show for `Cc1cccc(NC(=S)Nc2ccccn2)c1`?
Pf gamet viab: 3

What do the screens show for `Clc1ccc(/C=N/NC2=Nc3cccc4cccc2c34)cc1`?
STAT1 inh: -39; STAT3 act: 119; APP 5'UTR act: 70; NF-kB neuron act: 1.4; STAT1 act: 135*

What do the screens show for `O=C(Nc1ccc2c(c1)OCCO2)c1ccccc1F`?
STAT1 inh: -24; STAT3 act: 57; APP 5'UTR act: 146*; NF-kB neuron act: 5.2*; Pf gamet viab: 30; STAT1 act: 122

What do the screens show for `CN(C)S(=O)(=O)N1CCc2ccccc2C1`?
STAT1 inh: -7; STAT3 act: 97; APP 5'UTR act: 6; NF-kB neuron act: 0.86; Pf gamet viab: 7; STAT1 act: 106

What do the screens show for `COc1ccc(OCC(=O)N/N=C2\CCc3ccccc32)cc1`?
STAT1 inh: -8; STAT3 act: 101; APP 5'UTR act: 4; NF-kB neuron act: 1.3; STAT1 act: 102

Results for C/C(CC(=O)NC(C)(C)C)=N\NC(=O)c1ccccc1N ?
STAT1 inh: -32; STAT3 act: 97; APP 5'UTR act: 35; NF-kB neuron act: 1.3; Pf gamet viab: 19; STAT1 act: 129*

How did CCC/C(C#Cc1ccsc1)=C1/c2ccccc2C(=O)N1c1ccccc1 do in these assays?
Pf gamet viab: 8

How did CN(C)C(CNC(=S)Nc1ccc(Cl)cc1)c1cccnc1 (stereo not given) do in these assays?
STAT1 inh: -4; STAT3 act: 96; APP 5'UTR act: 24; NF-kB neuron act: 0.97; Pf gamet viab: 5; STAT1 act: 102

Results for C=CCN1c2ccccc2[C@]23C[C@@H](C(=O)OC)N(C(=O)NCCC)C2=NC(C(=O)OC)=C(C(=O)OC)[C@H]13 ?
Pf gamet viab: 7

Results for O=C(COc1ccccc1[N+](=O)[O-])Nc1ccc2c(c1)OCO2 ?
STAT1 inh: -54; STAT3 act: 103; APP 5'UTR act: 106; Pf gamet viab: 6; STAT1 act: 150*

What do the screens show for `Brc1ccc(NCc2cccc3ccccc23)nc1`?
STAT1 inh: -12; STAT3 act: 78; APP 5'UTR act: -12; NF-kB neuron act: 1.7; Pf gamet viab: 20; STAT1 act: 111

How did CC1CCN(C(=S)NCCc2ccccc2)CC1 do in these assays?
STAT1 inh: -26; STAT3 act: 113; APP 5'UTR act: 95; NF-kB neuron act: 3.4*; Pf gamet viab: -10; STAT1 act: 124

Results for C=CCSc1n[nH]c(-c2ccc(OCCCC)cc2)n1 ?
STAT1 inh: -29; STAT3 act: 90; APP 5'UTR act: 47; NF-kB neuron act: 2; STAT1 act: 127

How did N#C/C(=C(/O)COC(=O)CSc1ccc(Cl)cc1)c1nc2ccccc2[nH]1 do in these assays?
STAT1 inh: 14; STAT3 act: 97; APP 5'UTR act: 1; NF-kB neuron act: 3.9*; Pf gamet viab: 12; STAT1 act: 87

Results for Cc1cc(C)n(-c2ccc(C(=O)OCC(=O)Nc3cc(Cl)ccc3[N+](=O)[O-])cc2)n1 ?
STAT1 inh: 0; STAT3 act: 134*; APP 5'UTR act: -11; NF-kB neuron act: 0.97; STAT1 act: 100

What do the screens show for `Cc1cccc(C(=O)Nc2ccc(NC(=O)c3ccccc3)cc2)c1`?
Pf gamet viab: -8

Results for CC(C)CCSc1nc2ccccc2[nH]1 ?
STAT1 inh: -31; STAT3 act: 91; APP 5'UTR act: 100; NF-kB neuron act: 1.1; Pf gamet viab: -12; STAT1 act: 129*

What do the screens show for `Cc1nc(NC2=NCN(CCCN3CCOCC3)CN2)nc2c(C)cccc12`?
STAT1 inh: -10; STAT3 act: 183*; APP 5'UTR act: -16; NF-kB neuron act: 1.2; STAT1 act: 109

What do the screens show for `CNC(=O)CCN(Cc1ccco1)S(=O)(=O)c1ccc(OC)c(OC)c1`?
Pf gamet viab: 24

How did COc1cc(SC)ccc1C(=O)Nc1ccccc1C#N do in these assays?
STAT1 inh: -26; STAT3 act: 133*; APP 5'UTR act: -6; NF-kB neuron act: 1.9; Pf gamet viab: 1; STAT1 act: 124

How did COc1ccc(C(=O)NCCSc2ccccc2)cc1OC do in these assays?
STAT1 inh: -39; STAT3 act: 118; APP 5'UTR act: 46; NF-kB neuron act: 2; Pf gamet viab: 24; STAT1 act: 134*

Results for COc1ccc2c3c(cccc13)C(=O)N(O)C2=O ?
STAT1 inh: 3; STAT3 act: 113; APP 5'UTR act: -10; NF-kB neuron act: 7.1*; Pf gamet viab: -1; STAT1 act: 97
